ChEMBL document CHEMBL1122292, “Aza analogues of lucanthone: synthesis and antitumor and bactericidal properties” (J Med Chem, 1983)

Legend:
Format in all cases: functional, organism-based
[1] = test system: Bacillus subtilis; assay: In vitro antibiotic activity against Bacillus subtilis ATCC 6633 at 1.8E-8 mol dose; - symbol indicates negative result.
How it was run: (§1)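 Compounds were dissolved in ethyl alcohol at 3–5 × 10⁻⁶ mol/mL. Aliquots of 5, 10 or 20 μL were applied to 6-mm filter disks and dried under a light nitrogen stream. The disks were laid on an agar overlay inoculated with the test organism and incubated at 37 °C for 24 h. Inhibition-zone diameters were then measured.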

[2] = test system: Candida albicans; assay: In vitro antibiotic activity against Candida albicans at 1.8E-8 mol dose; - symbol indicates negative result.; how it was run: as §1
[3] = test system: Candida albicans; assay: In vitro antibiotic activity against Candida albicans at 3.6E-8 mol dose; - symbol indicates negative result.; how it was run: as §1
[4] = test system: Escherichia coli; assay: In vitro antibiotic activity against Escherichia coli ATCC 10536 at 7.2E-8 mol dose; ++ symbol indicates slight constraint, transient positive result.; how it was run: as §1
[5] = test system: Staphylococcus aureus; assay: In vitro antibiotic activity against Staphylococcus aureus ATCC 6358P at 1.8E-8 mol dose; +/- symbol indicates slightly positive result.; how it was run: as §1
[6] = test system: Staphylococcus aureus; assay: In vitro antibiotic activity against Staphylococcus aureus ATCC 6358P at 3.6E-8 mol dose; +/- symbol indicates slightly positive result.; how it was run: as §1
[7] = test system: Staphylococcus aureus; assay: In vitro antibiotic activity against Staphylococcus aureus ATCC 6358P at 7.2E-8 mol dose; +/- symbol indicates slightly positive result.; how it was run: as §1
[8] = test system: Candida albicans; assay: In vitro antibiotic activity against Candida albicans at 7.2E-8 mol dose; - symbol indicates negative result.; how it was run: as §1

Q: Which results are given for CCN(CC)CCCNc1nc(C)cc2nc3ccccc3c(O)c12?
A: Antibiotic activity [1]: Negative result; Antibiotic activity [2]: Negative result; Antibiotic activity [3]: Negative result; Antibiotic activity [4]: slight constraint, transient positive result; Antibiotic activity [5]: +/-; Antibiotic activity [6]: +/-; Antibiotic activity [7]: +/-; Antibiotic activity [8]: Negative result
